# Tests used:
# [1] = tested on: Brain; test: Ratio of drug uptake in ddY mouse brain at 1 uCi/100 uL, iv after 2 mins to drug uptake in ddY mouse brain at 1 uCi/100 uL, iv after 60 mins; type: ADME, organism-based; conditions: in vivo
# In short: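 Normal female ddY mice (5 weeks) received the radiotracer iv, and brain uptake (% ID/g, n = 4) was measured by gamma counting at 2 and 60 min. The index is brain uptake at 2 min divided by brain uptake at 60 min.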
# [2] = Partition coefficient, log D of the compound; type: physicochemical; conditions: octanol/water
# In short: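 Radiotracer partitioned between n-octanol and PBS: vortexed 3 min at room temperature, centrifuged 5 min at 3000 rpm. Weighed samples of the octanol (100 μL) and buffer (500 μL) layers were counted. log D is the log of the ratio of counts per gram, octanol versus PBS.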
# [3] = tested on: Blood; test: Biodistribution in ddY mouse blood at 1 uCi/100 uL, iv after 2 mins by gamma counting; type: ADME, organism-based; conditions: in vivo
# In short: (§1)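 Normal female ddY mice (5 weeks, about 20 g; n = 4 per group) received radiotracer iv. Organs were removed and weighed at 2–120 min and counted in a γ-counter. Percent dose per gram of wet tissue was calculated against diluted aliquots of the injected material and reported as mean ± SD.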
# [4] = tested on: Brain; test: Biodistribution in ddY mouse brain at 1 uCi/100 uL, iv after 2 mins by gamma counting; type: ADME, organism-based; conditions: in vivo; in short: as §1
# [5] = tested on: Heart; test: Biodistribution in ddY mouse heart at 1 uCi/100 uL, iv after 2 mins by gamma counting; type: ADME, organism-based; conditions: in vivo; in short: as §1
# [6] = tested on: Liver; test: Biodistribution in ddY mouse liver at 1 uCi/100 uL, iv after 2 mins by gamma counting; type: ADME, organism-based; conditions: in vivo
# [7] = tested on: Spleen; test: Biodistribution in ddY mouse spleen at 1 uCi/100 uL, iv after 2 mins by gamma counting; type: ADME, organism-based; conditions: in vivo
# [8] = tested on: Lung; test: Biodistribution in ddY mouse lung at 1 uCi/100 uL, iv after 2 mins by gamma counting; type: ADME, organism-based; conditions: in vivo
# [9] = tested on: Kidney; test: Biodistribution in ddY mouse kidney at 1 uCi/100 uL, iv after 2 mins by gamma counting; type: ADME, organism-based; conditions: in vivo; in short: as §1
# [10] = tested on: Stomach; test: Biodistribution in ddY mouse stomach at 1 uCi/100 uL, iv after 2 mins by gamma counting; type: ADME, organism-based; conditions: in vivo
# [11] = tested on: Intestine; test: Biodistribution in ddY mouse intestine at 1 uCi/100 uL, iv after 2 mins by gamma counting; type: ADME, organism-based; conditions: in vivo; in short: as §1
# [12] = tested on: Thyroid gland; test: Biodistribution in ddY mouse thyroid at 1 uCi/100 uL, iv after 2 mins by gamma counting; type: ADME, organism-based; conditions: in vivo
# [13] = tested on: Blood; test: Biodistribution in ddY mouse blood at 1 uCi/100 uL, iv after 15 mins by gamma counting; type: ADME, organism-based; conditions: in vivo, 0.25 h; in short: as §1
# [14] = tested on: Brain; test: Biodistribution in ddY mouse brain at 1 uCi/100 uL, iv after 15 mins by gamma counting; type: ADME, organism-based; conditions: in vivo, 0.25 h; in short: as §1
# [15] = tested on: Heart; test: Biodistribution in ddY mouse heart at 1 uCi/100 uL, iv after 15 mins by gamma counting; type: ADME, organism-based; conditions: in vivo, 0.25 h; in short: as §1
# [16] = tested on: Liver; test: Biodistribution in ddY mouse liver at 1 uCi/100 uL, iv after 15 mins by gamma counting; type: ADME, organism-based; conditions: in vivo, 0.25 h
# [17] = tested on: Spleen; test: Biodistribution in ddY mouse spleen at 1 uCi/100 uL, iv after 15 mins by gamma counting; type: ADME, organism-based; conditions: in vivo, 0.25 h
# [18] = tested on: Lung; test: Biodistribution in ddY mouse lung at 1 uCi/100 uL, iv after 15 mins by gamma counting; type: ADME, organism-based; conditions: in vivo, 0.25 h
# [19] = tested on: Kidney; test: Biodistribution in ddY mouse kidney at 1 uCi/100 uL, iv after 15 mins by gamma counting; type: ADME, organism-based; conditions: in vivo, 0.25 h; in short: as §1
# [20] = tested on: Stomach; test: Biodistribution in ddY mouse stomach at 1 uCi/100 uL, iv after 15 mins by gamma counting; type: ADME, organism-based; conditions: in vivo, 0.25 h
# [21] = tested on: Intestine; test: Biodistribution in ddY mouse intestine at 1 uCi/100 uL, iv after 15 mins by gamma counting; type: ADME, organism-based; conditions: in vivo, 0.25 h; in short: as §1
# [22] = tested on: Thyroid gland; test: Biodistribution in ddY mouse thyroid at 1 uCi/100 uL, iv after 15 mins by gamma counting; type: ADME, organism-based; conditions: in vivo, 0.25 h
# [23] = tested on: Blood; test: Biodistribution in ddY mouse blood at 1 uCi/100 uL, iv after 30 mins by gamma counting; type: ADME, organism-based; conditions: in vivo, 0.5 h; in short: as §1
# [24] = tested on: Brain; test: Biodistribution in ddY mouse brain at 1 uCi/100 uL, iv after 30 mins by gamma counting; type: ADME, organism-based; conditions: in vivo, 0.5 h; in short: as §1
# [25] = tested on: Heart; test: Biodistribution in ddY mouse heart at 1 uCi/100 uL, iv after 30 mins by gamma counting; type: ADME, organism-based; conditions: in vivo, 0.5 h; in short: as §1
# [26] = tested on: Liver; test: Biodistribution in ddY mouse liver at 1 uCi/100 uL, iv after 30 mins by gamma counting; type: ADME, organism-based; conditions: in vivo, 0.5 h
# [27] = tested on: Spleen; test: Biodistribution in ddY mouse spleen at 1 uCi/100 uL, iv after 30 mins by gamma counting; type: ADME, organism-based; conditions: in vivo, 0.5 h
# [28] = tested on: Lung; test: Biodistribution in ddY mouse lung at 1 uCi/100 uL, iv after 30 mins by gamma counting; type: ADME, organism-based; conditions: in vivo, 0.5 h
# [29] = tested on: Kidney; test: Biodistribution in ddY mouse kidney at 1 uCi/100 uL, iv after 30 mins by gamma counting; type: ADME, organism-based; conditions: in vivo, 0.5 h
# [30] = tested on: Stomach; test: Biodistribution in ddY mouse stomach at 1 uCi/100 uL, iv after 30 mins by gamma counting; type: ADME, organism-based; conditions: in vivo, 0.5 h
# [31] = tested on: Intestine; test: Biodistribution in ddY mouse intestine at 1 uCi/100 uL, iv after 30 mins by gamma counting; type: ADME, organism-based; conditions: in vivo, 0.5 h; in short: as §1
# [32] = tested on: Thyroid gland; test: Biodistribution in ddY mouse thyroid at 1 uCi/100 uL, iv after 30 mins by gamma counting; type: ADME, organism-based; conditions: in vivo, 0.5 h
# [33] = tested on: Blood; test: Biodistribution in ddY mouse blood at 1 uCi/100 uL, iv after 60 mins by gamma counting; type: ADME, organism-based; conditions: in vivo, 1 h; in short: as §1
# [34] = tested on: Brain; test: Biodistribution in ddY mouse brain at 1 uCi/100 uL, iv after 60 mins by gamma counting; type: ADME, organism-based; conditions: in vivo, 1 h; in short: as §1
# [35] = tested on: Heart; test: Biodistribution in ddY mouse heart at 1 uCi/100 uL, iv after 60 mins by gamma counting; type: ADME, organism-based; conditions: in vivo, 1 h; in short: as §1
# [36] = tested on: Liver; test: Biodistribution in ddY mouse liver at 1 uCi/100 uL, iv after 60 mins by gamma counting; type: ADME, organism-based; conditions: in vivo, 1 h
# [37] = tested on: Spleen; test: Biodistribution in ddY mouse spleen at 1 uCi/100 uL, iv after 60 mins by gamma counting; type: ADME, organism-based; conditions: in vivo, 1 h
# [38] = tested on: Lung; test: Biodistribution in ddY mouse lung at 1 uCi/100 uL, iv after 60 mins by gamma counting; type: ADME, organism-based; conditions: in vivo, 1 h
# [39] = tested on: Kidney; test: Biodistribution in ddY mouse kidney at 1 uCi/100 uL, iv after 60 mins by gamma counting; type: ADME, organism-based; conditions: in vivo, 1 h
# [40] = tested on: Stomach; test: Biodistribution in ddY mouse stomach at 1 uCi/100 uL, iv after 60 mins by gamma counting; type: ADME, organism-based; conditions: in vivo, 1 h
# [41] = tested on: Intestine; test: Biodistribution in ddY mouse intestine at 1 uCi/100 uL, iv after 60 mins by gamma counting; type: ADME, organism-based; conditions: in vivo, 1 h; in short: as §1
# [42] = tested on: Thyroid gland; test: Biodistribution in ddY mouse thyroid at 1 uCi/100 uL, iv after 60 mins by gamma counting; type: ADME, organism-based; conditions: in vivo, 1 h
# [43] = tested on: Blood; test: Biodistribution in ddY mouse blood at 1 uCi/100 uL, iv after 120 mins by gamma counting; type: ADME, organism-based; conditions: in vivo, 2 h; in short: as §1
# [44] = tested on: Brain; test: Biodistribution in ddY mouse brain at 1 uCi/100 uL, iv after 120 mins by gamma counting; type: ADME, organism-based; conditions: in vivo, 2 h; in short: as §1
# [45] = tested on: Heart; test: Biodistribution in ddY mouse heart at 1 uCi/100 uL, iv after 120 mins by gamma counting; type: ADME, organism-based; conditions: in vivo, 2 h; in short: as §1
# [46] = tested on: Liver; test: Biodistribution in ddY mouse liver at 1 uCi/100 uL, iv after 120 mins by gamma counting; type: ADME, organism-based; conditions: in vivo, 2 h
# [47] = tested on: Spleen; test: Biodistribution in ddY mouse spleen at 1 uCi/100 uL, iv after 120 mins by gamma counting; type: ADME, organism-based; conditions: in vivo, 2 h
# [48] = tested on: Lung; test: Biodistribution in ddY mouse lung at 1 uCi/100 uL, iv after 120 mins by gamma counting; type: ADME, organism-based; conditions: in vivo, 2 h
# [49] = tested on: Kidney; test: Biodistribution in ddY mouse kidney at 1 uCi/100 uL, iv after 120 mins by gamma counting; type: ADME, organism-based; conditions: in vivo, 2 h; in short: as §1
# [50] = tested on: Stomach; test: Biodistribution in ddY mouse stomach at 1 uCi/100 uL, iv after 120 mins by gamma counting; type: ADME, organism-based; conditions: in vivo, 2 h
# [51] = tested on: Intestine; test: Biodistribution in ddY mouse intestine at 1 uCi/100 uL, iv after 120 mins by gamma counting; type: ADME, organism-based; conditions: in vivo, 2 h; in short: as §1
# [52] = tested on: Thyroid gland; test: Biodistribution in ddY mouse thyroid at 1 uCi/100 uL, iv after 120 mins by gamma counting; type: ADME, organism-based; conditions: in vivo, 2 h
compound,measurement,setting,value
CN(C)c1ccc(/C=C/C(=O)/C=C/c2ccc([125I])cc2)cc1,Ratio,[1],5.68
same,logD,[2],3.66
same,Drug uptake,[3],11.62 % ID/g
same,Drug uptake,[4],1.59 % ID/g
same,Drug uptake,[5],6.42 % ID/g
same,Drug uptake,[6],44.64 % ID/g
same,Drug uptake,[7],11.59 % ID/g
same,Drug uptake,[8],24.45 % ID/g
same,Drug uptake,[9],15.86 % ID/g
same,Drug uptake,[10],1.16 % ID/organ
same,Drug uptake,[11],1.38 % ID/g
same,Drug uptake,[12],11.56 % ID/g
same,Drug uptake,[13],6.58 % ID/g
same,Drug uptake,[14],1.11 % ID/g
same,Drug uptake,[15],2.69 % ID/g
same,Drug uptake,[16],32.8 % ID/g
same,Drug uptake,[17],9.94 % ID/g
same,Drug uptake,[18],12.97 % ID/g
same,Drug uptake,[19],22.23 % ID/g
same,Drug uptake,[20],1.75 % ID/organ
same,Drug uptake,[21],7.38 % ID/g
same,Drug uptake,[22],14.93 % ID/g
same,Drug uptake,[23],3.98 % ID/g
same,Drug uptake,[24],0.63 % ID/g
same,Drug uptake,[25],1.62 % ID/g
same,Drug uptake,[26],24.64 % ID/g
same,Drug uptake,[27],12.26 % ID/g
same,Drug uptake,[28],6.91 % ID/g
same,Drug uptake,[29],15.63 % ID/g
same,Drug uptake,[30],1.85 % ID/organ
same,Drug uptake,[31],11.62 % ID/g
same,Drug uptake,[32],26.77 % ID/g
same,Drug uptake,[33],2.16 % ID/g
same,Drug uptake,[34],0.28 % ID/g
same,Drug uptake,[35],1.03 % ID/g
same,Drug uptake,[36],11.54 % ID/g
same,Drug uptake,[37],6.28 % ID/g
same,Drug uptake,[38],3.64 % ID/g
same,Drug uptake,[39],7 % ID/g
same,Drug uptake,[40],0.61 % ID/organ
same,Drug uptake,[41],7.68 % ID/g
same,Drug uptake,[42],23.53 % ID/g
same,Drug uptake,[43],2.29 % ID/g
same,Drug uptake,[44],0.26 % ID/g
same,Drug uptake,[45],1.19 % ID/g
same,Drug uptake,[46],16.47 % ID/g
same,Drug uptake,[47],7.34 % ID/g
same,Drug uptake,[48],3.35 % ID/g
same,Drug uptake,[49],8.55 % ID/g
same,Drug uptake,[50],0.77 % ID/organ
same,Drug uptake,[51],17.65 % ID/g
same,Drug uptake,[52],32.22 % ID/g
